Results as given in ChEMBL document CHEMBL3865799, “Synthesis of a series of novel dihydroartemisinin monomers and dimers containing chalcone as a linker and their anticancer activity” (Eur J Med Chem, 2016).
Calls of active or inactive are those of the source. The calls are words filed in the database; no cut-off is given here.

Tests used:
[1] = Cytotoxicity against human HepG2 cells assessed as cell growth inhibition after 48 hrs by MTT assay; type: functional, cell-based; conditions: HepG2, 48 h
In short: (§1)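 Adherent lines at 70–75% confluence, grown at 37 °C in 5% CO2 with 10% FCS. Exposed 48 h to compound in DMSO (vehicle <0.2% v/v). MTT dye added 3 h before termination; formazan dissolved in DMSO, OD 570 nm with 620 nm reference. Growth inhibition expressed as % of untreated; IC50 taken from the dose series.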

[2] = Cytotoxicity against human LS180 cells assessed as cell growth inhibition at 1 uM after 48 hrs by MTT assay; type: functional; conditions: LS180, 48 h, read-out: GI; in short: as §1
[3] = Cytotoxicity against human PC3 cells assessed as cell growth inhibition at 0.5 uM after 48 hrs by MTT assay; type: functional; conditions: PC-3, 48 h, read-out: GI; in short: as §1
HL-60 [4] = experiment: Induction of apoptosis in human HL60 cells assessed as blebs formation after 24 hrs phase contrast microscopic analysis; type: functional, cell-based
In short: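 HL-60 cells at 0.5 × 10^6 cells/ml treated 24 h with compound at 0.2, 0.5, 1 or 5 (DMSO vehicle). Treated and control cells photographed under a phase contrast microscope at 20× and scored for morphology.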

HL-60 [5] = experiment: Induction of apoptosis in human HL60 cells assessed as morphological alterations after 24 hrs by hoechst 33258 staining-based microscopic analysis; type: functional, cell-based
In short: (§2)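 HL-60 cells at 0.5 × 10^6/ml were treated for 24 h with […] compound in DMSO vehicle (<0.2%). Cells were fixed in cold acetic acid:methanol (1:3) for 1 h on ice, spread on slides and air-dried overnight. Slides were stained with Hoechst 33258 for 30 min, mounted in glycerol:PBS and viewed by fluorescence microscopy at 20×. Morphology was checked by phase contrast. One of three experiments shown.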

[6] = Cytotoxicity against human HepG2 cells assessed as cell growth inhibition at 50 uM after 48 hrs by MTT assay; type: functional; conditions: HepG2, 48 h, read-out: GI; in short: as §1
[7] = Cell cycle arrest in human HL60 cells assessed as accumulation at G2 phase at 1 uM after 24 hrs by propidium iodide-DNA fluorescence based FACS analysis (reference value: 1 %); type: functional; conditions: HL-60
In short: (§3)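 HL-60 cells seeded at 0.5 × 10^6 cells/ml, exposed 24 h to compound (DMSO vehicle, <0.2% v/v). Pelleted at 400×g, PBS-washed, fixed in 70% ethanol at 4 °C overnight. RNase A treatment at 37 °C for 1.30 h, then propidium iodide staining for 20 min. Flow cytometry on 10,000 events, FL2-A vs FL2-W; subG0 (apoptotic) and phase populations gated.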

[8] = Cytotoxicity against human HepG2 cells assessed as cell growth inhibition at 10 uM after 48 hrs by MTT assay; type: functional; conditions: HepG2, 48 h, read-out: GI; in short: as §1
HL-60 [9] = experiment: Induction of apoptosis in human HL60 cells assessed as condensation of nuclei after 24 hrs by hoechst 33258 staining-based microscopic analysis; type: functional, cell-based; in short: as §2
[10] = Cytotoxicity against human LS180 cells assessed as cell growth inhibition at 10 uM after 48 hrs by MTT assay; type: functional; conditions: LS180, 48 h, read-out: GI; in short: as §1
[11] = Cytotoxicity against human MIAPaCa2 cells assessed as cell growth inhibition at 0.5 uM after 48 hrs by MTT assay; type: functional; conditions: MIA PaCa-2, 48 h, read-out: GI; in short: as §1
[12] = Cytotoxicity against human LS180 cells assessed as cell growth inhibition after 48 hrs by MTT assay; type: functional, cell-based; conditions: LS180, 48 h; in short: as §1
[13] = Cell cycle arrest in human HL60 cells assessed as accumulation at S phase at 0.5 uM after 24 hrs by propidium iodide-DNA fluorescence based FACS analysis (reference value: 53 %); type: functional; conditions: HL-60; in short: as §3
[14] = Cytotoxicity against human PC3 cells assessed as cell growth inhibition at 1 uM after 48 hrs by MTT assay; type: functional; conditions: PC-3, 48 h, read-out: GI; in short: as §1
[15] = Cytotoxicity against human PC3 cells assessed as cell growth inhibition at 10 uM after 48 hrs by MTT assay; type: functional; conditions: PC-3, 48 h, read-out: GI; in short: as §1
[16] = Cytotoxicity against human MIAPaCa2 cells assessed as cell growth inhibition at 50 uM after 48 hrs by MTT assay; type: functional; conditions: MIA PaCa-2, 48 h, read-out: GI; in short: as §1
[17] = Cytotoxicity against human HL60 cells assessed as cell growth inhibition after 48 hrs by MTT assay; type: functional, cell-based; conditions: HL-60, 48 h
In short: (§4)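 HL-60 suspension cells, 1.5 × 10^4 per well, grown at 37 °C in 5% CO2 with 10% FCS. Treated 48 h with compound in DMSO (vehicle <0.2% v/v). MTT added 3 h before the end. Formazan dissolved in DMSO and read at 570 nm (reference 620 nm). % growth inhibition computed against untreated cells; IC50 taken from the concentration series.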

[18] = Cytotoxicity against human LS180 cells assessed as cell growth inhibition at 50 uM after 48 hrs by MTT assay; type: functional; conditions: LS180, 48 h, read-out: GI; in short: as §1
[19] = Cytotoxicity against human PC3 cells assessed as cell growth inhibition at 50 uM after 48 hrs by MTT assay; type: functional; conditions: PC-3, 48 h, read-out: GI; in short: as §1
HL-60 [20] = experiment: Induction of apoptosis in human HL60 cells assessed as induction of apoptotic bodies at 0.5 uM after 24 hrs by hoechst 33258 staining-based microscopic analysis; type: functional, cell-based; in short: as §2
[21] = Cell cycle arrest in human HL60 cells assessed as accumulation at subG0 phase at 5 uM after 24 hrs by propidium iodide-DNA fluorescence based FACS analysis (reference value: 5 %); type: functional; conditions: HL-60; in short: as §3
[22] = Lipophilicity, log P of the compound at pH 7; type: physicochemical; conditions: buffer
[23] = Cytotoxicity against human HL60 cells assessed as cell growth inhibition at 10 uM after 48 hrs by MTT assay; type: functional; conditions: HL-60, 48 h, read-out: GI; in short: as §4
Vero [24] = experiment: Selectivity index, ratio of IC50 for African green monkey Vero cells to IC50 for human PC3 cells; type: functional
In short: (§5)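 Suspension cells were seeded at 1.5 × 10^4 per well and adherent lines at 70–75% confluence, then exposed to a range of concentrations. MTT was added 3 h before the end, formazan dissolved in DMSO, and OD read at 570 nm (reference 620 nm). Growth inhibition was taken relative to untreated cells. IC50 came from the MTT data; SI = IC50 in Vero cells / IC50 in the tumour line.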

[25] = Cytotoxicity against human MIAPaCa2 cells assessed as cell growth inhibition at 10 uM after 48 hrs by MTT assay; type: functional; conditions: MIA PaCa-2, 48 h, read-out: GI; in short: as §1
[26] = Cytotoxicity against human HL60 cells assessed as cell growth inhibition at 0.5 uM after 48 hrs by MTT assay; type: functional; conditions: HL-60, 48 h, read-out: GI; in short: as §4
[27] = Cell cycle arrest in human HL60 cells assessed as accumulation at subG0 phase after 24 hrs by propidium iodide-DNA fluorescence based FACS analysis; type: functional; conditions: HL-60; in short: as §3
[28] = Cytotoxicity against human LS180 cells assessed as cell growth inhibition at 0.5 uM after 48 hrs by MTT assay; type: functional; conditions: LS180, 48 h, read-out: GI; in short: as §1
[29] = Aqueous solubility of the compound at pH 7; type: physicochemical
Vero [30] = experiment: Selectivity index, ratio of IC50 for African green monkey Vero cells to IC50 for human HL60 cells; type: functional; in short: as §5
[31] = Cytotoxicity against human HepG2 cells assessed as cell growth inhibition at 0.5 uM after 48 hrs by MTT assay; type: functional; conditions: HepG2, 48 h, read-out: GI; in short: as §1
[32] = Cell cycle arrest in human HL60 cells assessed as accumulation at subG0 phase at 5 uM after 24 hrs by propidium iodide-DNA fluorescence based FACS analysis (reference value: 5 %); conditions: HL-60

Compound | IC50 [1] | inhibition of growth at 1 µM [2] | inhibition of growth at 0.5 µM [3] | Activity (HL-60 [4]) | Activity (HL-60 [5]) | inhibition of growth at 50 µM [6] | Activity [7] | inhibition of growth at 10 µM [8] | Activity (HL-60 [9]) | IC50 [12] | Activity [13] | inhibition of growth at 50 µM [16] | IC50 [17] | inhibition of growth at 50 µM [18] | inhibition of growth at 50 µM [19] | Activity [21] | inhibition of growth at 10 µM [23] | Ratio IC50 (Vero [24]) | inhibition of growth at 0.5 µM [26] | Ratio IC50 (Vero [30]) | also measured
C[C@H]1[C@@H](OCCOc2cccc(C(=O)/C=C/c3ccc(O)cc3)c2)O[C@@H]2O[C@@]3(C)CC[C@H]4[C@H](C)CC[C@@H]1[C@@]24OO3 | 15 µM | 24.7% | 15.2% | Dose-dependent effect | Dose-dependent effect | 33.2 to 64.5% | 19% | 37.7% | Dose-dependent effect | > 50 µM | 38% | 88.6% | 0.4 µM | 35.2% | 87.9% | 70% | 88.7% | 80 | 52.9% | 180 | inhibition of growth at 10 µM [10]: 27.2%; inhibition of growth at 0.5 µM [11]: 12.7%; inhibition of growth at 1 µM [14]: 22.8%; inhibition of growth at 10 µM [15]: 29.6%; Activity (HL-60 [20]): Active; logP [22]: -5.96; inhibition of growth at 10 µM [25]: 15.1%; Activity [27]: Dose-dependent effect; inhibition of growth at 0.5 µM [28]: 21.7%; solubility [29]: > 100 µg/mL; inhibition of growth at 0.5 µM [31]: 25.2%
C[C@H]1[C@@H](O)O[C@@H]2O[C@@]3(C)CC[C@H]4[C@H](C)CC[C@@H]1[C@@]24OO3 [ARTENIMOL] | 29 µM | – | – | – | – | 39% | 4% | – | – | 32 µM | 37% | 71% | 2 µM | 42% | 43% | 27% | 63% | 25 | 36% | 63 | Activity [32]: 27%
C[C@H]1[C@@H](OCCOc2ccc(/C=C/C(=O)c3ccc(O)cc3)cc2)O[C@@H]2O[C@@]3(C)CC[C@H]4[C@H](C)CC[C@@H]1[C@@]24OO3 | 7 µM | 36.5% | 19.3% | Dose-dependent effect | Dose-dependent effect | 55.2 to 82.3% | 16% | 60.4% | Dose-dependent effect | 24 µM | 32% | 88.8% | 0.3 µM | 75.2% | 88.9% | 95% | 88.4% | 82 | 58.2% | 240 | Activity [32]: 95%; inhibition of growth at 10 µM [10]: 36.6%; inhibition of growth at 0.5 µM [11]: 6.2%; inhibition of growth at 1 µM [14]: 25.4%; inhibition of growth at 10 µM [15]: 41.5%; Activity (HL-60 [20]): Active; logP [22]: -5.96; inhibition of growth at 10 µM [25]: 16.8%; Activity [27]: Dose-dependent effect; inhibition of growth at 0.5 µM [28]: 32.2%; solubility [29]: > 100 µg/mL; inhibition of growth at 0.5 µM [31]: 20.2%
